Laboratory results published in article PMC9067284 (RSC Advances, 2019).
Blank lines part the entries; values can stand above or below the molecule they belong to.

Key:
PDK3 [1] = target: T1, PDK3 (Homo sapiens, UniProt Q15120); test: Fluorescence quenching binding study with purified PDK3
Procedure, shortened: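 Intrinsic tryptophan fluorescence quenching of refolded His-tagged human PDK3 (4 μM) at 25 ± 0.1 °C in 50 mM Tris pH 8.0. Test compounds come from 10–30 mM DMSO stocks and are titrated at 0.1–4.0 μM or 2–12 μM. Excitation 280 nm, emission 300–400 nm, blank subtracted, triplicates averaged. Ka and number of sites come from a modified Stern–Volmer plot.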

PDK3 [2] = target: T1, PDK3; test: Isothermal titration calorimetry of PDK3 with EA; format: binding; conditions: ITC, 25 °C, four-site model
Procedure, shortened: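 VP-ITC at 25 °C with PDK3 (30 μM) in the cell and 1% v/v DMSO added to the protein. Test compound is injected from the syringe: a 2 μl first injection, then 10 μl injections at 300 s intervals, stirring at 320 rpm. Heat of dilution is subtracted. The isotherm is fitted to a four-set-of-sites model for Ka, n, ΔH and ΔS.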

PDK3 [3] = target: T1, PDK3; test: Enzyme inhibition assay; format: biochemical
Procedure, shortened: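 Recombinant full-length human PDK3, His-tagged, expressed in E. coli BL21 Gold, purified from inclusion bodies by Ni-NTA and refolded by dialysis. Enzyme 5 μM with 200 μM ATP and test compound 0–30 μM, 15–20 min at 25 °C in 50 mM Tris, 100 mM NaCl, pH 8.0. Released phosphate read by malachite green at 620 nm against a 0.0–8 nmol phosphate standard curve. Triplicates, at least three independent experiments.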

HepG2 cells = test: Cell proliferation MTT assay, HepG2; format: cell-based; conditions: Homo sapiens, HepG2, 48 h, read-out: IC50, cell growth inhibition
Procedure, shortened: (§1)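 Cells at 37 °C, 5% CO2: A549 in F12K medium; HepG2 and HEK293 in DMEM with 10% heat-inactivated FBS and 1% penicillin-streptomycin; kept under 30 passages. Test compound at 0–250 μM for 48 h in 200 μl, then MTT with absorbance at 570 nm. Viability is given as % of untreated control and plotted against concentration. Doxorubicin is the positive control.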

A549 cells = test: Cell proliferation MTT assay, A549; format: cell-based; conditions: Homo sapiens, A549, 48 h, read-out: IC50, cell growth inhibition
Procedure, shortened: as §1

T1 sequence (Q15120 whole entry): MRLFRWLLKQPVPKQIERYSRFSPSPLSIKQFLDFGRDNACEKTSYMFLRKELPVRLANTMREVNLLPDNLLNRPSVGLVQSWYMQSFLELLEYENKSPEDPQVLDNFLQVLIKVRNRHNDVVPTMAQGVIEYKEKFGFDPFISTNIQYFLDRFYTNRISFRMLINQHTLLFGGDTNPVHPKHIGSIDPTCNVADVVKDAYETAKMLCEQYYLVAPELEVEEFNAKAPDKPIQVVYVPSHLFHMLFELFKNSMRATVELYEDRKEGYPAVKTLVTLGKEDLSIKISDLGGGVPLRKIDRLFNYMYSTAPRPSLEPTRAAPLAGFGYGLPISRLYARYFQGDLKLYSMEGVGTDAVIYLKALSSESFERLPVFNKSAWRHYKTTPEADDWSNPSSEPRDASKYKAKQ

- Kd (PDK3 [1]): 1760 nM
Structure (SMILES): C[C@H]1[C@H](C)CC[C@]2(C(=O)O)CC[C@]3(C)C(=CC[C@@H]4[C@@]5(C)CC[C@H](O)C(C)(C)[C@@H]5CC[C@]43C)[C@H]12 [Ursolic acid]

- Kd (PDK3 [1]): 31.6 nM
Structure (SMILES): CC1(C)O[C@H]2CC(=O)OC[C@]23[C@H]2CC[C@@]4(C)[C@H](c5ccoc5)OC(=O)[C@H]5O[C@]54[C@]2(C)C(=O)C[C@@H]13 [Limonin]

- Kd (PDK3 [1]): 3.73 nM
- ΔS1 (entropy change) (PDK3 [2]; site 1): ΔS1 = 9.13 cal mol^−1 deg^−1
- ΔS2 (entropy change) (PDK3 [2]; site 2): ΔS2 = −927 cal mol^−1 deg^−1
- ΔS3 (entropy change) (PDK3 [2]; site 3): ΔS3 = −1950 cal mol^−1 deg^−1
- ΔS4 (entropy change) (PDK3 [2]; site 4): ΔS4 = −2090 cal mol^−1 deg^−1
- Kd (PDK3 [2]; Ka1 (association constant), site 1): 106 µM
- Kd (PDK3 [2]; Ka2 (association constant), site 2): 8.47 µM
- Kd (PDK3 [2]; Ka3 (association constant), site 3): 25.6 µM
- Kd (PDK3 [2]; Ka4 (association constant), site 4): 33.7 µM
- IC50 (PDK3 [3]): ~5 µM
- IC50 (HepG2 cells): 36.7 ± 3.22 µM
- IC50 (A549 cells): 23.4 ± 1.33 µM
Structure (SMILES): O=c1oc2c(O)c(O)cc3c(=O)oc4c(O)c(O)cc1c4c23 [Ellagic acid]

- Kd (PDK3 [1]): 177 nM
Structure (SMILES): CC(C)=CCCC(C)=CC=O (mixture of isomers) [Citral]

- Kd (PDK3 [1]): 271 nM
Structure (SMILES): COc1cc(CNC(=O)CCCC/C=C/C(C)C)ccc1O [Capsaicin]

- Kd (PDK3 [1]): 2590 nM
Structure (SMILES): CCC(C)(C)C(=O)O[C@H]1C[C@@H](C)C=C2C=C[C@H](C)[C@H](CC[C@@H]3C[C@@H](O)CC(=O)O3)[C@H]21 [Simvastatin, reference compound]

- Kd (PDK3 [1]): 5620 nM
Structure (SMILES): COc1cc(C=O)ccc1O [Vanillin]
